Experimental data from ChEMBL document CHEMBL4422693, “Antifungal Phenylpropanoid Glycosides from Lippia rubella” (J Nat Prod, 2019).
Converted amounts (≈) assume the structure as drawn.

How the values were obtained:
Candida parapsilosis [1] = test: Antifungal activity against Candida parapsilosis ATCC 22019 after 48 hrs by micro broth dilution method; conditions: Lodderomyces parapsilosis, ATCC 22019, 48 h
Cryptococcus neoformans [2] = test: Antifungal activity against Cryptococcus neoformans isolate T1444 after 48 hrs by micro broth dilution method; assay type: functional; conditions: isolate T1444, 48 h
In short: (§1)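 CLSI M27-A broth microdilution. Fungi at 10^6 cells/mL were grown in fresh BHI medium with samples at 1 pg/mL to 1 mg/mL, at 37 °C for 48 h. Growth was read daily by visible turbidity. MIC was the lowest concentration preventing growth. Inhibition was confirmed with resazurin (5 mg/100 mL PBS, pH 7.2) after a further 3 h at 37 °C. Amphotericin B was the positive control.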

Cryptococcus neoformans [3] = test: Antifungal activity against Cryptococcus neoformans ATCC 24067 after 48 hrs by micro broth dilution method; assay type: functional; conditions: ATCC 24067, 48 h
In short: as §1

Candida albicans = test: Antimicrobial activity against Candida albicans ATCC 10231 after 48 hrs by microbroth dilution method; assay type: functional; conditions: ATCC 10231, 48 h
In short: as §1

Cryptococcus neoformans [4] = test: Antifungal activity against Cryptococcus neoformans isolate T1444 assessed as FIC index after 48 hrs in presence of amphotericin B by micro broth dilution method; assay type: functional
In short: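 Checkerboard dose matrix in microplates. Sample and amphotericin B were each used below their single-agent MICs. Inoculum was 10^3 cells/mL, incubated at room temperature for 48 h. Growth was read visually and confirmed with resazurin. FIC for each agent is the MIC in combination divided by the MIC alone, and FICindex is the sum of the two FICs. Synergy is <0.5, additive is >0.5 to ≤1, and antagonism is >4.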

[5] = Hemolytic activity in human RBC after 1 hr by spectrophotometric method; assay type: ADME, cell-based, Erythrocyte; conditions: human red blood cells (erythrocytes)
In short: (§2)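 Sample solutions (2000 to 15.6 μg/mL before mixing) were incubated with a 4% human O+ erythrocyte suspension in PBS (1:4 by volume) for 1 h at 37 °C. PBS was then added, and lysis was read at 590 nm. PBS served as the negative control and water as the positive control.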

Erythrocyte = test: Hemolytic activity in human RBC at MIC after 1 hr by spectrophotometric method; assay type: ADME, cell-based
In short: as §2

Candida parapsilosis [6] = test: Antifungal activity against Candida parapsilosis ATCC 22019 after 24 hrs by micro broth dilution method; assay type: functional; conditions: Lodderomyces parapsilosis, ATCC 22019, 24 h

Structure (SMILES) | MIC (Candida parapsilosis [1]) | MIC (Cryptococcus neoformans [2]) | MIC (Cryptococcus neoformans [3]) | MIC (Candida albicans) | fractional inhibitory concentration index (FICI) (Cryptococcus neoformans [4]) | HC50 at 1 h [5] | Activity (Erythrocyte) | MIC (Candida parapsilosis [6])
C[C@@H]1[C@H](O)[C@@H](C)/C=C/C=C/C=C/C=C/C=C/C=C/C=C/[C@H](O[C@@H]2O[C@H](C)[C@@H](O)[C@H](N)[C@@H]2O)C[C@@H]2O[C@](O)(C[C@@H](O)C[C@@H](O)[C@H](O)CC[C@@H](O)C[C@@H](O)CC(=O)O[C@H]1C)C[C@H](O)[C@H]2C(=O)O [AMPHOTERICIN B] | 0.125 µg/mL (≈ 0.135 µM) | 0.125 µg/mL (≈ 0.135 µM) | 0.125 µg/mL (≈ 0.135 µM) | 0.25 µg/mL (≈ 0.271 µM) |  |  |  | 
C[C@@H]1O[C@@H](O[C@@H]2[C@@H](O)[C@H](OCCc3ccc(O)c(O)c3)O[C@H](CO)[C@H]2OC(=O)/C=C/c2ccc(O)c(O)c2)[C@H](O)[C@H](O)[C@H]1OC(=O)/C=C/c1ccc(O)c(O)c1 | 125 µg/mL (≈ 159 µM) | 15.6 µg/mL (≈ 19.8 µM) |  | > 125 µg/mL |  |  |  | 
C[C@@H]1O[C@@H](O[C@@H]2[C@@H](O)[C@H](OCCc3ccc(O)c(O)c3)O[C@H](COC(=O)/C=C/c3ccc(O)c(O)c3)[C@H]2O)[C@H](O)[C@H](O)[C@H]1O [ISOACTEOSIDE] |  | > 125 µg/mL |  |  |  |  |  | 
COc1ccc(-c2cc(=O)c3c(O)cc(O[C@@H]4O[C@H](CO[C@@H]5O[C@@H](C)[C@H](O)[C@@H](O)[C@H]5O)[C@@H](O)[C@H](O)[C@H]4O)cc3o2)cc1 [ACACIIN] | > 125 µg/mL | 125 µg/mL (≈ 211 µM) |  | > 125 µg/mL |  |  |  | 
C[C@@H]1O[C@@H](OC[C@H]2O[C@@H](OCCc3ccc(O)c(O)c3)[C@H](O)[C@@H](O)[C@@H]2OC(=O)/C=C/c2ccc(O)c(O)c2)[C@H](O)[C@H](O)[C@H]1O [FORSYTHIASIDE] | > 125 µg/mL | 31.2 µg/mL (≈ 50 µM) | 31.2 µg/mL (≈ 50 µM) | > 125 µg/mL | 0.5 | 1000 µg/mL | Non-Toxic | 
C[C@@H]1O[C@@H](OC[C@H]2O[C@@H](OCCc3ccc(O)c(O)c3)[C@H](O)[C@@H](O[C@@H]3O[C@@H](C)[C@H](O)[C@@H](O)[C@H]3O)[C@@H]2OC(=O)/C=C/c2ccc(O)c(O)c2)[C@H](O)[C@H](O)[C@H]1O [POLIUMOSIDE] | > 125 µg/mL | 62.5 µg/mL (≈ 81.1 µM) |  | > 125 µg/mL |  |  |  | 
C[C@@H]1O[C@@H](O[C@@H]2[C@@H](O)[C@H](OCCc3ccc(O)c(O)c3)O[C@H](CO)[C@H]2OC(=O)/C=C/c2ccc(O)c(O)c2)[C@H](O)[C@H](O)[C@H]1O [ACETOSIDE] | 125 µg/mL (≈ 200 µM) | 62.5 µg/mL (≈ 100 µM) | 62.5 µg/mL (≈ 100 µM) | > 125 µg/mL | 0.72 | 1000 µg/mL | Non-Toxic | 
C[C@@H]1O[C@@H](O[C@@H]2[C@@H](O)[C@H](OCCc3ccc(O)c(O)c3)O[C@H](CO)[C@H]2OC(=O)/C=C/c2ccc(O)cc2)[C@H](O)[C@H](OC(=O)/C=C/c2ccc(O)c(O)c2)[C@H]1O |  | 125 µg/mL (≈ 162 µM) |  | > 125 µg/mL |  |  |  | > 125 µg/mL
